Measurements taken from ChEMBL document CHEMBL1137420, “Design of cyclic peptides with agonist activity at melanocortin receptor-4” (Bioorg Med Chem Lett, 2006).
pEC50, pKi: −log10 of the molar value.

What was measured:
[1] = biological target: Melanocortin receptor (M1 and M4) (Homo sapiens, UniProt P32245+Q01726); test: Selectivity for human MC4R over MC1R; type: functional
Melanocortin receptor 4 [2] = biological target: T1, Melanocortin receptor 4 (Homo sapiens, UniProt P32245); test: Activity at human MC4R by cAMP accumulation in SaoS2 cells; type: functional, cell-based, SAOS-2
T1 sequence (P32245 whole entry): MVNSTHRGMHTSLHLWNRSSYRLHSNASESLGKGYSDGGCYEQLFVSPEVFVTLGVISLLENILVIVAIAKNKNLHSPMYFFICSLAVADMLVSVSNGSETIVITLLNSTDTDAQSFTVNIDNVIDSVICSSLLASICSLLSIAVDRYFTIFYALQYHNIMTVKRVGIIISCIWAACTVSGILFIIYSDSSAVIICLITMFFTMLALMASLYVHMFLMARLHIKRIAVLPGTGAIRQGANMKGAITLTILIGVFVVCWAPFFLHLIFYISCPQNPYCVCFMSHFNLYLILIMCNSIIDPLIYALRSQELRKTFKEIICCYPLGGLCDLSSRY

[3] = biological target: Melanocyte-stimulating hormone receptor (Homo sapiens, UniProt Q01726); test: Activity at human MC1R by cAMP accumulation in SaoS2 cells; type: functional, cell-based, SAOS-2
Sequence of Melanocyte-stimulating hormone receptor (Q01726 whole entry): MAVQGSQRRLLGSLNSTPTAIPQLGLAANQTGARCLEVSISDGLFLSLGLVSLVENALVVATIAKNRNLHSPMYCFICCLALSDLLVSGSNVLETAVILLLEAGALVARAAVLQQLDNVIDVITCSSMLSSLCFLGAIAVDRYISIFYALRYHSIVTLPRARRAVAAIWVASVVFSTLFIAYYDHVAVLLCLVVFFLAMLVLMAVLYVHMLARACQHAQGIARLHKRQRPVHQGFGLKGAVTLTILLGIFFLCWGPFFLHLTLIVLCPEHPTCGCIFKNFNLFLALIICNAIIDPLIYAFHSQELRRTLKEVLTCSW

Melanocortin receptor 4 [4] = biological target: T1, Melanocortin receptor 4; test: Displacement of [125I]NDP-alpha-MSH from human cloned MC4R expressed in HEK293 cells; type: cell-based
Method in brief: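 Binding affinity was measured by displacement of radiolabelled [125I]NDP-alpha-MSH ([Nle4, D-Phe7]-alpha-MSH) from recombinant human MC4R expressed in HEK-293 cells.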

Row | SMILES | EC50 ratio (MC1R/MC4R) [1] | pEC50 (Melanocortin receptor 4 [2]) | pEC50 [3] | pKi (Melanocortin receptor 4 [4])
1 | N=C(N)NCCC[C@@H]1NC(=O)[C@@H](Cc2ccccc2)NC(=O)[C@H](Cc2c[nH]cn2)NC(=O)CCCCNC(=O)[C@H](Cc2c[nH]c3ccccc23)NC1=O | 0.33 | 4.99 | 5.48 | 
2 | N=C(N)NCCC[C@@H]1NC(=O)[C@H](Cc2ccccc2)NC(=O)[C@H](Cc2cnc[nH]2)NC(=O)CCCCCCCNC(=O)[C@H](Cc2c[nH]c3ccccc23)NC1=O | 0.53 | 5.02 | 5.29 | 5.35
3 | NC(N)=NCCC[C@@H]1NC(=O)[C@@H](Cc2ccccc2)NC(=O)[C@H](Cc2cnc[nH]2)NC(=O)CCCCCCCNC(=O)[C@H](Cc2c[nH]c3ccccc23)NC1=O | 4.7 | 7.79 | 7.11 | 6.50
4 | NC(N)=NCCC[C@@H]1NC(=O)[C@@H](Cc2ccccc2)NC(=O)[C@H](Cc2cnc[nH]2)NC(=O)CCCNC(=O)[C@H](Cc2c[nH]c3ccccc23)NC1=O | 0.17 | 5.80 | 6.57 | 5.24
5 | N=C(N)NCCC[C@@H]1NC(=O)[C@@H](Cc2ccccc2)NC(=O)[C@H](Cc2c[nH]cn2)NC(=O)CCCCCNC(=O)[C@H](Cc2c[nH]c3ccccc23)NC1=O | 0.42 | 5.51 | 5.88 | 6.17
6 | N=C(N)NCCC[C@@H]1NC(=O)[C@@H](Cc2ccccc2)NC(=O)[C@H](Cc2c[nH]cn2)NC(=O)CCCCCCNC(=O)[C@H](Cc2c[nH]c3ccccc23)NC1=O | 4.3 | 7.81 | 7.17 | 6.61
